# Source: PubChem BioAssay
# Beta apoptosis = blocks beta cell apoptosis; INS-1E cytokine-induced death, ATP luminescence, 48 h; percent of positive-control rescue, neutral wells zero; protection from apoptosis, % (no concentration beside the values); hit rate 0.8% among 300,000; AID 435005;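 active means Every replicate reaches about 75%, or at least half do and their mean reaches it too, limit read from the data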;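 further: 0% = cytokine-treated negative control wells and 100% = positive control rescue; higher means more ATP so stronger rescue from cytokine killing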
# T cruzi inh = T. cruzi replication inhibition; T. cruzi beta-gal in NIH3T3, luminescence, 90 h; inhibition, % (no concentration beside the values); hit rate 1.4% among 300,000;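 active means mean inhibition across valid replicates above about 55%, limit read from the data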;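 further: signal also drops with host cell toxicity which is not excluded here; 0% = plate median of DMSO wells and 100% = zero luminescence signal; higher percent means less beta-gal luminescence so fewer parasites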
#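 System – NIH/3T3 host cells with β-galactosidase reporter T. cruzi · Doses – single 50 nL compound addition per well in DMSO · Reagent – 5000 T. cruzi trypomastigotes/well · Medium – Low-serum DMEM with 2% FBS · Timing – ≥90 h infection period, 3 h prior cell attachment · Evaluation – parasite load inhibition, % · Technique – GalScreen luminescence, 60 min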
# Mdm2 MdmX PPI = inhibitors of human Mdm2/MdmX interaction; O15151+Q00987; SaOS-2 split-luciferase Mdm2/MdmX complementation, luminescence; inhibition, % at 8 µM; hit rate 3% among 330,000; AID 485346;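 active means inhibition of at least 50% at 8 µM in the primary screen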
# Target sequence (O15151 whole entry, looked up): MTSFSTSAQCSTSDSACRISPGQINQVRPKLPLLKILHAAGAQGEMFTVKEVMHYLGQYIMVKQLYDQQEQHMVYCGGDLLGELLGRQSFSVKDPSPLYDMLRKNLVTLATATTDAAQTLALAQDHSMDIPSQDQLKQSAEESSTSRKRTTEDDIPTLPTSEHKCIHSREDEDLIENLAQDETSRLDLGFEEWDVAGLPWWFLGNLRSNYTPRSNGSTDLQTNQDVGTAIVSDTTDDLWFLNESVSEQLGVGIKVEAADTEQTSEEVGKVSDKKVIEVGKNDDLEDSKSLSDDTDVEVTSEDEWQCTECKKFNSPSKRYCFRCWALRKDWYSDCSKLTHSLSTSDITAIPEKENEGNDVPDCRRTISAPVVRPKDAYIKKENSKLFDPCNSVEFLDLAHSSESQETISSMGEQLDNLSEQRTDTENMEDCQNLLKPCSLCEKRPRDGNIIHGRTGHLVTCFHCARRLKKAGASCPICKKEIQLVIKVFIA
# Target sequence (Q00987 whole entry, looked up): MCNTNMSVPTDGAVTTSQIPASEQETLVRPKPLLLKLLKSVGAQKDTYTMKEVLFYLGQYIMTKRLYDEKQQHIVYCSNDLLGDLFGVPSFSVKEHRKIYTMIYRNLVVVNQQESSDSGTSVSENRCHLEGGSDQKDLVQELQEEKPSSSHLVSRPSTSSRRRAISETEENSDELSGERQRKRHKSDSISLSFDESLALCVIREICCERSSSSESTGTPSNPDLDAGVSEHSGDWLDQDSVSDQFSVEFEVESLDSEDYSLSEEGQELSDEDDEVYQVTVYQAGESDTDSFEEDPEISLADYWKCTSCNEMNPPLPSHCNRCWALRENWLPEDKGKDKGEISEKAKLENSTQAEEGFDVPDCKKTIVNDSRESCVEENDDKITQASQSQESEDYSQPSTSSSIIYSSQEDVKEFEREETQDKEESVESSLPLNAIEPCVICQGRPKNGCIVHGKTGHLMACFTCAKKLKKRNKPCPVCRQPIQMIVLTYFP
# Lmaj promast = inhibitors of Leishmania major promastigote growth; Leishmania major promastigotes, resazurin fluorescence viability; hit rate 9% among 200,000; inhibition, % at 10 µM; AID 1063; in the data active means inhibition above about 50%;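 further: promastigotes grown with compound for 44 hours at 28 °C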
# CSC inhib = cancer stem cell inhibition; cancer stem cell-like cells viability, luminescence; inhibition, % at 7.5 µM; hit rate 1.1% among 300,000; in the data active means inhibition above about 75%; tested in HMLE shEcad cells
# SKKanGAS inh = blocks kanamycin growth of S. pyogenes SKKanGAS strain | BacTiter-Glo, 6 h | inhibition, % at 7.5 µM | hit rate 1.3% among 300,000 | AID 1662;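 active means mean replicate score, as percent of positive control median, at least 50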;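 further: strain carries kanamycin resistance gene driven by streptokinase promoter and grows in 40 µg/ml kanamycin; loss of luminescence reflects streptokinase promoter inhibition or plain growth inhibition; 0% = median of DMSO wells and 100% = positive control at its reference dose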
# * hit, by the source's call; x = no result shown. The list is not random: actives were taken first. Their share in the collection is about 9.4%.
SMILES,Beta apoptosis,T cruzi inh,Mdm2 MdmX PPI,Lmaj promast,CSC inhib,SKKanGAS inh
Cc1ccc(S(=O)(=O)Nc2ccc(O)c3cccnc23)cc1,0,-4,42,x,21,16
Cc1cc(NC(=O)CCC(=O)N(c2ccccc2C)C(C(=O)NC2CCCC2)c2ccccc2)no1 (stereo unspecified),-6,15,14,x,x,0
Cc1ccc(NC(=O)N2CCCC2)cc1Cl,-1,3,24,95*,-6,-3
O=C(COC(=O)c1ccc(O)cc1O)c1ccc2c(c1)OCO2,x,0,13,x,5,52*
COc1ccc2[nH]c(=O)c(CN(Cc3cccs3)Cc3nnnn3C(C)(C)C)cc2c1,-21,24,-11,99*,-8,-5
CSc1cccc(NC(=O)CCCNC(=O)c2ccc(Cl)cc2)c1,-4,-12,8,x,x,-8
OC1(C#Cc2c(-c3ccsc3)oc3ccc(N4CCOCC4)cc23)CCCCC1,x,14,24,x,4,50*
CCC(=Nc1ccccc1OC)C1=C(O)CC(c2ccccc2)CC1=O (stereo unspecified),x,-1,14,53*,-7,-5
Cc1ccc(S(=O)(=O)Nc2ccc3c(c2)OCCO3)c(C)c1NS(C)(=O)=O,0,1,33,x,-15,1
FCCCOc1ccc(CN2CCN(c3ccccc3F)CC2)cc1,-4,28,11,-10,16,5
CCCCCC1CCC(C(=O)N2CCOCC2)CC1 (stereo unspecified),-3,1,-16,x,-4,3
O=C(CN(C(=O)c1csnn1)c1ccccc1F)NCc1ccccc1,0,-9,26,x,-4,-2
COC(=O)C1=CN(c2ccc(OC)cc2)C=C(C(=O)OC)C1c1cccc(F)c1,10,27,0,x,29,-2
CCOc1ccc(CN2CCC(n3nccc3NC(=O)c3ccccc3OC)CC2)cc1,7,62*,17,x,-5,14
O=[N+]([O-])c1ccccc1/C=N/NC1=NCCN1,-2,13,-27,x,8,-1
O=C(N/N=C/c1ccc(OC(F)F)cc1OC(F)F)c1cccc(S(=O)(=O)N2CCOCC2)c1,-4,-6,-16,7,6,-8
C/C(CC(=O)Nc1cc(C)ccn1)=N\NC(=O)c1cccc(F)c1,-17,-11,7,x,-7,-2
CC1CN(c2ccc([N+](=O)[O-])c(NCCOc3ccccc3)c2)CCN1 (stereo unspecified),4,41,34,100*,68,0
O=S(=O)(c1ccccc1)N1CCN=C1SCc1cccc(Cl)c1,-17,28,21,22,4,0
CCO/C=C1\SC(=S)N(c2ccc(Cl)cc2)C1=O,2,-17,-3,x,-7,8
O=C(Nc1cccc(C(F)(F)F)c1)C(=O)N1CCCCC1,x,4,6,-1,-5,-6
O=C(Nc1cccc(NC(=O)C2CCCO2)c1)c1ccco1 (stereo unspecified),-10,-14,-14,-4,22,6
CCN1CCN(CC(=O)Nc2ccc(N(C)C)cc2)CC1,-4,-7,5,x,-7,2
O=C(NC1=NCCS1)c1ccc(F)c(S(=O)(=O)N2CCOCC2)c1,-4,x,-41,x,14,x
COc1ccc(Cl)cc1C(=O)NNC(=O)c1[nH]c(C)c(C(C)=O)c1C,0,x,7,x,-21,x
SMILES,Beta apoptosis,T cruzi inh,Mdm2 MdmX PPI,Lmaj promast,CSC inhib,SKKanGAS inh
C/C(=N\NC(=O)C1(C)CC1(Br)Br)c1ccc(NC(=O)C2CCC2)cc1 (stereo unspecified),5,-7,19,8,18,-6
CCc1ccc(C(=O)CSC2=C(C#N)C(c3ccco3)C(C(C)=O)=C(C)N2)cc1 (stereo unspecified),110*,47,29,36,80*,19
CCCn1c(Oc2ccccc2)nc2c1c(=O)n(C)c(=O)n2C,3,-6,9,x,-17,25
O=C(O)c1ccc(S(=O)(=O)N2CCC(NC(=O)C3CCCCC3)CC2)cc1,-3,-3,-5,x,-8,3
NC(=S)N/N=C\c1ccc(-c2cccc(Cl)c2Cl)o1,7,32,22,100*,61,25
O=C1C2C(c3ccccc3)=NN(c3ccccc3)C2C(=O)N1c1ccccc1 (stereo unspecified),6,-4,-16,59*,10,107*
CCCn1c(SCC(=O)N2CCCc3ccccc32)nc2c1c(=O)n(C)c(=O)n2C,6,x,5,2,x,x
COC(=O)c1c(-c2ccc(OC)cc2)sc2cc3c(cc12)OCO3,-2,x,-186,x,26,x
N#CC1=C(N)N=C(SCc2cccc3ccccc23)C(C(N)=O)C12CCCCC2 (stereo unspecified),-6,11,17,100*,-3,20
c1ccc(-n2cc(CNCCc3cscn3)c(-c3ccc4c(c3)OCO4)n2)cc1,-1,13,15,16,x,8
CC(/C=N/NC(=O)CNc1n[nH]c(=O)[nH]c1=O)c1ccccc1 (stereo unspecified),-4,-4,16,x,-13,-3
OC(COc1ccc2c(c1)OCO2)CN1CCN(c2ccc(F)cc2)CC1 (stereo unspecified),1,-3,15,53*,12,-4
COc1cc2c(cc1OC)C(c1cccs1)N(C(=O)C(C)C)CC2 (stereo unspecified),-4,-1,-1,73*,18,1
Cc1ccc2cccc(OC(=O)/C=C\c3ccccc3)c2n1,1,-13,-21,3,-12,-5
COc1ccc(CCNC(=O)c2ccc(CS(=O)Cc3ccc(C)cc3)o2)cc1OC (stereo unspecified),2,-7,34,x,-18,-9
CCCCC(CC)C(=O)Nc1ccc(Nc2ccccc2)cc1 (stereo unspecified),-1,20,10,99*,-12,6
O=C(/C=C(\c1ccc(Cl)cc1)n1cncn1)c1ccc(Cl)cc1,5,65*,40,74*,24,-8
COc1cccc(OCC(O)CN2CC(C)CC(C)C2)c1 (stereo unspecified),-1,3,13,88*,4,0
CCC(CO)Oc1cc(NCc2ccc(C)c(C)c2)c2ncn(C(C)C)c2c1 (stereo unspecified),101*,x,26,x,x,x
Cn1c(SCC(=O)N/N=C/c2ccc([N+](=O)[O-])s2)nnc1-c1ccc(Cl)cc1,89*,51,4,100*,59,0
CC(C)=CCN1CCN(Cc2nc(-c3ccccc3)cs2)CC1CCO (stereo unspecified),0,11,7,70*,27,-4
Cc1nc(=S)c2c([nH]1)-c1ccccc1CC21CCCCC1,5,53,30,x,4,100*
S=C1NCN(C2CCCCC2)CN1CCc1ccccc1,3,x,5,x,-6,-4
CCOC(Cn1c(-c2ccc(OC)cc2)nc2ccccc21)OCC,2,12,-31,64*,-12,3
